Source: PubChem (Broad Institute)
DENV2 CPE: inhibitors of DENV2 cytopathic effect, primary screen, cell-based, plate reader, single concentration. DENV2-infected cells, cytopathic effect rescue. CPE inhibition, % at 9.99 µM. hit rate 1.7% among 350,000. AID 651640, 2012; in the data active = CPE inhibition above about 20%, passing the limit was not always enough; tested in BHK-21 cells
ERAP1 inh: human ERAP1 aminopeptidase inhibitors, primary screen, biochemical, single point, plate reader; recombinant ERAP1, Leu-AMC fluorescence, 60 min; inhibition, % at 10.7 µM; hit rate 0.15% among 340,000;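 active = mean replicate inhibition of at least 30%, or all replicates individually reaching that 30% level; inactive = mean below 30% and not every replicate reaching it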
Target sequence (Q9NZ08 whole entry, looked up): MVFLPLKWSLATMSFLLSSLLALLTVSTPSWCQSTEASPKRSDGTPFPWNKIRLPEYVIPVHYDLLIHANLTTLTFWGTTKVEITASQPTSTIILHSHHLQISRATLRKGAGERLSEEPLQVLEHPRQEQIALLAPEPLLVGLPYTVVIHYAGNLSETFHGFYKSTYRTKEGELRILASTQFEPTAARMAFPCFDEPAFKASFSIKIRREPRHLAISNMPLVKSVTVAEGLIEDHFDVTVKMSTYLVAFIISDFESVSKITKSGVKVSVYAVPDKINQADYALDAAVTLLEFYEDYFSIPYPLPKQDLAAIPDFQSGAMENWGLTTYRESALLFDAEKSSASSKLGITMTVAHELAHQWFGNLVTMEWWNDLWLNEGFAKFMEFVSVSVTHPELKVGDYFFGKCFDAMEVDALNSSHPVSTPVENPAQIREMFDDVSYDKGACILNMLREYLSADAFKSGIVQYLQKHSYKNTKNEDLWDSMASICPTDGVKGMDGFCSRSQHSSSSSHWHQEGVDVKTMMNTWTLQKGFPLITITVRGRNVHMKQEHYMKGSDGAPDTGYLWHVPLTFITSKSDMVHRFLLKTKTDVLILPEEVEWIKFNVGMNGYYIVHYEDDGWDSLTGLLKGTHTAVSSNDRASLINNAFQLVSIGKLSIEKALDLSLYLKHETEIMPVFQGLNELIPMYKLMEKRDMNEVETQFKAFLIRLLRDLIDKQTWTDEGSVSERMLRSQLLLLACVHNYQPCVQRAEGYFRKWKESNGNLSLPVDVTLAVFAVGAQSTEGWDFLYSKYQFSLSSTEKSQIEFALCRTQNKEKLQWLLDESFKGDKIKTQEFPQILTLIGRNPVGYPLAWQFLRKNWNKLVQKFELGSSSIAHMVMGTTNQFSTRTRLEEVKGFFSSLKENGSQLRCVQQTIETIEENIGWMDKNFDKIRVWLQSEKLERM
E-selectin induc: E-selectin induction in HUVECs, primary screen, imaging, HUVEC, immunofluorescence imaging, single point. P16581. normalized: neutral wells 0, TNF-alpha wells 100. activation, % at 7.58 µM. hit rate 0.37% among 260,000;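 active = mean E-selectin-positive cell signal at least 10% of the positive control, reached in at least 60% of replicates, without over 20% cell loss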
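Read-out basis: % PE-positive cells; Test system: HUVEC primary endothelial cells; Technique: immunofluorescence imaging; Dosing: single-point compound dose.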
SIRT5 block: SIRT5 desuccinylase inhibitors, primary screen, biochemical, fluorescence imaging, single point, set 5; NAD-dependent protein deacylase sirtuin-5, mitochondrial (Homo sapiens), Q9NXA8; Purified SirT5, succinyl-peptide AMC, trypsin-coupled fluorescence; inhibition, % at 15 µM; hit rate 1.1% among 330,000; AID 652115, 2013; in the data active = inhibition above about 15%
PglD DTNB: C. jejuni PglD acetyltransferase inhibitors, primary screen, biochemical, DTNB colorimetric, single point; UDP-N-acetylbacillosamine N-acetyltransferase PglD (Campylobacter jejuni); purified PglD enzyme, DTNB colorimetric CoA detection; inhibition, % at 12.5 µM; hit rate 0.098% among 360,000; in the data active = inhibition above about 16%, passing the limit was not always enough
Of the large screens only hits and unclear results are named; the others gave an inactive call. Hits are enriched below; roughly 2.5% of the tested compounds scored in any of these assays.

C[C@@H]1CN([C@H](C)CO)C(=O)Cc2cc(NC(=O)Nc3cccc4ccccc34)ccc2O[C@@H]1CN(C)C(=O)Nc1ccc(C(F)(F)F)cc1	DENV2 CPE inconclusive
COc1ccc(-c2ccccc2[C@@H]2[C@@H](C#N)N(C(=O)C3CC3)[C@H]2CO)cc1	DENV2 CPE 27 (no result: SIRT5 block, PglD DTNB)
COc1cc(/C=C2\C(=O)NN(c3ccccc3)C2=O)cc([N+](=O)[O-])c1O	none (no result: E-selectin induc, PglD DTNB)
Cc1cccc([C@@H]2[C@@H]3C(=O)N(Cc4ccccc4)C(=O)[C@@H]3[C@]3(Cc4ccccc4)C(=O)N(c4ccccc4)C(=O)N23)c1	none
Cc1noc(C)c1S(=O)(=O)Nc1ccc2c(c1)C(=O)N([C@H](C)CO)C[C@H](C)[C@@H](CN(C)Cc1ccc(Cl)c(Cl)c1)OCCCC[C@H](C)O2	SIRT5 block 15 (no result: PglD DTNB)
CC(C)NC(=O)Nc1ccc2c(c1)C(=O)N([C@H](C)CO)C[C@@H](C)[C@@H](CN(C)Cc1ccc(C(F)(F)F)cc1)OCCCC[C@@H](C)O2	DENV2 CPE 42 (no result: E-selectin induc)
COc1cc(OC)cc(C(=O)N2CCC(N3CCN(c4ccccc4OC)CC3)CC2)c1	SIRT5 block 24.1 (no result: PglD DTNB)
C[C@@H]1CN([C@H](C)CO)C(=O)c2cc(NS(=O)(=O)c3cccs3)ccc2O[C@@H](C)CCCCO[C@@H]1CN(C)Cc1ccc(C(F)(F)F)cc1	SIRT5 block 19
CC(Sc1ccccc1)C(=O)N/N=C/c1cccnc1 (stereo unspecified)	none (no result: DENV2 CPE)
CC(C)(C)C1CCC(C(=O)NNC(=O)c2ccncc2)CC1 (stereo unspecified)	none
COc1ccc2c3c(n(C)c2c1)[C@@H](CO)N(S(=O)(=O)c1ccc(C)cc1)CC31CN(S(=O)(=O)c2ccc(C)cc2)C1	DENV2 CPE 62.7 (no result: ERAP1 inh, SIRT5 block, PglD DTNB)
C[C@@H]1CN([C@@H](C)CO)C(=O)c2cc(NC(=O)Nc3ccc(F)cc3)ccc2O[C@@H](C)CCCCO[C@@H]1CN(C)C(=O)Nc1ccc2c(c1)OCO2	DENV2 CPE 23.0 (no result: PglD DTNB)
CC(=O)Nc1cccc(C(=O)OC2CCOC2=O)c1 (stereo unspecified)	none (no result: E-selectin induc)
O=C(/C=C(\Nc1cccc(Cl)c1F)c1ccccc1)c1ccccc1	none (no result: SIRT5 block, PglD DTNB)
CN(C)Cc1cn(CC[C@H]2CC[C@@H](NC(=O)Nc3ccccc3F)[C@@H](CO)O2)nn1	SIRT5 block 18
CN1C(=O)NC(c2ccc(O)cc2)C(C(=O)c2cccs2)C1(O)C(F)(F)F (stereo unspecified)	none (no result: E-selectin induc)
CC(C)Cc1ccc(C(C)C(N)=Nc2ccc(O)cc2)cc1 (stereo unspecified)	SIRT5 block 19.1
C[C@H](CO)N1C[C@H](C)[C@@H](CN(C)C(=O)Cc2ccccc2)OCCCC[C@H](C)Oc2ccc(NS(=O)(=O)c3ccccc3)cc2C1=O	none
Fc1ccccc1-c1nc(-c2ccc(-c3nn[nH]n3)cc2)no1	DENV2 CPE 20
N=C1/C(=C/c2ccc(Br)o2)C(=O)N=C2SC(CC(=O)N3CCCC3)=NN12	SIRT5 block 25.6 (no result: E-selectin induc)
COc1ccc2c(c1)[N+](C)(C)C(C)(C)C=C2C	ERAP1 inh 45
Cc1cccc(C)c1-n1nnnc1C1(C)CCC(=O)N1Cc1ccco1 (stereo unspecified)	none (no result: ERAP1 inh, PglD DTNB)
Cc1ccc(S(=O)(=O)N2C[C@H]3n4c(=O)ccc(=O)n4C[C@H](OC(=O)NC4CC4)[C@@]3(O)C2)cc1	none (no result: E-selectin induc)
CNC(=O)c1cc2c(ccc3ccccc32)o1	E-selectin induc 78 (no result: PglD DTNB)
CC(=O)Nc1ccc2c(c1)C(=O)N(C)[C@@H]1CC[C@@H](CC(=O)N3CCc4ccccc4C3)O[C@@H]1CO2	none (no result: ERAP1 inh, SIRT5 block)
C[C@@H]1CN([C@@H](C)CO)C(=O)c2cc(-c3ccc(F)cc3)cnc2O[C@H]1CN(C)C(=O)Cc1ccccn1	none
COc1cccc(C#Cc2ccc([C@H]3[C@@H](CO)N(C(=O)C4CC4)[C@H]3C#N)cc2)c1	none
Cc1ccc(S(=O)(=O)N(C)C)cc1NC(=O)[C@H](Cc1ccccc1)N1C(=O)c2ccccc2C1=O	DENV2 CPE 41.7 (no result: E-selectin induc, SIRT5 block, PglD DTNB)
CC1(C(=O)NS(=O)(=O)c2ccccc2C(F)(F)F)CCN1C(=O)CCc1ccccc1 (stereo unspecified)	DENV2 CPE 49
